Assay outcomes (PubChem)
ERAP1 HTS inh – human ERAP1 aminopeptidase inhibitors, primary screen, biochemical, single point, plate reader | inhibition, % at 10.7 µM | Endoplasmic reticulum aminopeptidase 1 (Homo sapiens), Q9NZ08 | recombinant ERAP1, Leu-AMC fluorescence, 60 min | 340,000 tested, 0.15% active | AID 652197, 2013;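 active means mean replicate inhibition of at least 30%, or all replicates individually reaching that 30% level; inactive means mean below 30% and not every replicate reaching it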;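 further: 0% = neutral control wells and 100% = L-leucinethiol positive control wells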
SIRT5 inh – SIRT5 desuccinylase inhibitors, primary screen, biochemical, fluorescence imaging, single point, set 5; NAD-dependent protein deacylase sirtuin-5, mitochondrial (Homo sapiens), Q9NXA8; 330,000 tested, 1.1% active; inhibition, % at 15 µM; Purified SirT5, succinyl-peptide AMC, trypsin-coupled fluorescence; in the data active means inhibition above about 15%
Target sequence (Q9NXA8 whole entry, looked up): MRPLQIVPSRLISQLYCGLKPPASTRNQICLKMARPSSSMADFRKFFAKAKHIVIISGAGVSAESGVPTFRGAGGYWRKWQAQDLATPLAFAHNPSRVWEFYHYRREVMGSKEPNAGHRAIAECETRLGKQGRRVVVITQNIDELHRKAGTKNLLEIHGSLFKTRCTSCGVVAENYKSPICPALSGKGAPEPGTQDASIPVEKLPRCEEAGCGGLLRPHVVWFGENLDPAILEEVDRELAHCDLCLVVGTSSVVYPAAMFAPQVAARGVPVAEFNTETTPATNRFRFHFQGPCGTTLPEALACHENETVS
S100A4 inh HTS – inhibitors of S100A4-myosin IIA peptide binding, primary screen, biochemical, fluorescence polarization, TAMRA-MyoIIA peptide. inhibition, % at 10.7 µM. 360,000 tested, 0.14% active. AID 652163, 2013. Protein S100-A4 (Homo sapiens), P26447;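 active means mean inhibition of at least 70% across replicates, with every replicate also reaching that level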
Target sequence (P26447 whole entry, looked up): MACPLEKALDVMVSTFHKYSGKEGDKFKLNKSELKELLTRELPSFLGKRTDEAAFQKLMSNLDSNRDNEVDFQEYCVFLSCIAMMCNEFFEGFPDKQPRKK
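Material: S100A4 monomer protein | Medium: HEPES pH 7.2 with CaCl2, KCl, NaCl, DTT, Triton | Reagent: Labelled myosin peptide probe, 5 nM | Doses: One dose per compound | Times: 5 min incubation before reading | Benchmarks: Neutral control DMSO, positive control TFP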
F508del corr – F508del CFTR correction, initial screen, CFBE line, single point; CFBE cells, YFP halide quenching; stimulated with forskolin plus potentiator P3; % fluorescence drop versus neutral controls; activity (quench increase), % at 7.58 µM; 350,000 tested, 0.36% active;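 active means mean added fluorescence quench of at least 8% versus neutral control, with both replicates also reaching 8%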;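 further: cells transiently co-express mutant CFTR-F508del with the halide-sensitive YFP; corrector assay measuring rescue of mutant channel to the surface after 24 h compound exposure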
rRNA inh HTS – reduced GFP signal of wild-type E. coli, primary screen, bacterial rRNA inhibitor project, GFP/RFP fluorescence, OD600, single point | 350,000 tested, 1.6% active | E. coli WT GFP vs humanized-ribosome RFP mutants, 24 h; stronger effect = lower value; DMSO median 0, no signal -100 | GFP signal change (wild-type ribosome), % (concentration not given with the values);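 active means significant combined selectivity score with lowered wild-type GFP, culture density cut under 30%, mutant RFP and density less affected; inactive means any of these conditions unmet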
* hit, by the source's call; · = no result given. The list is not random: actives were taken first. Their share in the collection is about 3.1%.

SMILES	ERAP1 HTS inh	SIRT5 inh	S100A4 inh HTS	F508del corr	rRNA inh HTS
C[C@@H]1CN([C@@H](C)CO)S(=O)(=O)c2ccc(C#Cc3ccc(F)cc3)cc2O[C@@H]1CN(C)S(=O)(=O)c1ccc(F)cc1	1	26*	55	2	2
Cc1ccc(Cn2c(O)c(N=NC(=S)Nc3ccccc3F)c3ccccc32)cc1	-2	18*	0	3	9
CC(C)CC#Cc1cnc2c(c1)C(=O)N([C@@H](C)CO)C[C@@H](C)[C@H](CN(C)Cc1cncnc1)O2	1	-1	-4	0	0
C/C=C/c1cnc2c(c1)C(=O)N([C@@H](C)CO)C[C@H](C)[C@@H](CN(C)C(=O)Nc1ccc(F)cc1)O2	-4	16*	2	2	0
C[C@H](CO)N1C[C@H](C)[C@H](CN(C)C(=O)CCC(F)(F)F)OCCCC[C@H](C)Oc2ccc(NS(=O)(=O)c3ccc(Cl)cc3)cc2C1=O	2	17*	4	-1	0
Cc1ccc2c(c1)c(CC(=O)Nc1ccc(C)c(F)c1)c(C(=O)O)n2C	-1	1	0	-2	-24*
CO[C@H]1CC[C@H]2CCOc3c(C#N)cccc3C(=O)N(C)C[C@@H](C)C(=O)N(C)C[C@H]1O2	2	0	16	1	4
Cn1c(=O)c2c(nc(OCCc3ccccc3)n2C)n(C)c1=O	1	26*	-2	-2	3
NS(=O)(=O)c1cc(C(=O)NC2CCSc3ccccc32)ccc1Cl (stereo unspecified)	6	43*	-3	2	6
Cc1onc(-c2c(Cl)cccc2Cl)c1-c1nc2cc(Cl)ccc2c(=O)o1	-4	-3	-3	-1	-34*
Cc1ccc(C)c(NC(=S)N/N=C2\CCc3ccccc32)c1	2	-2	-2	-1	-24*
COc1ccc(NC(=O)Nc2cccc3c2O[C@H](CN(C)C(=O)Nc2ccc(OC)cc2)[C@H](C)CN([C@@H](C)CO)C3=O)cc1	2	2	2	1	-1
O=C(C[C@@H]1C[C@H]2c3cc(NC(=O)c4cccnc4)ccc3O[C@H]2[C@H](CO)O1)NCc1ccccc1	0	7	13	-1	-6
COc1cccc(S(=O)(=O)N[C@@H]2CC[C@@H](CC(=O)NCc3ccccc3)O[C@@H]2CO)c1	0	-3	0	2	2
Cc1nn2c(NCCCn3ccnc3)cc(C(C)C)nc2c1-c1ccccc1	0	3	7	-3	-45*
O=C(Cc1ccncc1)NCC[C@@H]1CC[C@@H](NC(=O)Nc2cccc(F)c2)[C@@H](CO)O1	-3	-1	-6	3	-2
Oc1c(Cl)cc(CN2CCOCC2)c2cccnc12	0	-3	-1	27*	-23
O=C(CN1CCOCC1)NCC[C@@H]1CC[C@H](NC(=O)Nc2ccccc2)[C@H](CO)O1	3	5	10	1	1
ClC1(Cl)CC1CSc1nnc(-c2ccncc2)o1 (stereo unspecified)	-1	1	-4	-2	-19*
O=C(C[C@@H]1C[C@H]2c3cc(NC(=O)Nc4ccccc4)ccc3O[C@H]2[C@H](CO)O1)NC1CCCC1	1	0	-10	-6	-11
O=C(CN1CCOCC1)N[C@@H]1CC[C@H](CCNC(=O)Nc2cc(F)ccc2F)O[C@@H]1CO	2	16*	-14	1	-1
C[C@@H]1CN([C@@H](C)CO)C(=O)c2cccc(NS(=O)(=O)c3cn(C)cn3)c2O[C@@H]1CN(C)C(=O)Nc1ccc(F)cc1	-3	2	-4	-1	-1
COCCNC(=O)C[C@H]1CC[C@@H](NC(=O)NC2CCCC2)[C@@H](CO)O1	-1	3	-14	-1	4
O=C(Nc1cccc(-c2cn3ccccc3n2)c1)c1ccccc1	0	-2	-7	2	-32*
COc1ccc2c3c(n(C)c2c1)[C@H](CO)N(C(=O)c1cccnc1)CC31CN(C(=O)c2cccnc2)C1	3	0	2	-2	0
SMILES	ERAP1 HTS inh	SIRT5 inh	S100A4 inh HTS	F508del corr	rRNA inh HTS
O=C(N/N=C/c1cnc(N2CCCCC2)s1)c1ccc(C(F)(F)F)cc1	-3	-4	-7	-1	16
CCOC(=O)c1sc(NC(=O)CSC(=S)N2CCN(C)CC2)nc1C	-2	-2	-3	-3	-25*
CO[C@@H]1CN(C)C(=O)c2ccc(NC(=O)C3CCC3)cc2OC[C@H](C)N(Cc2ccncc2)C[C@H]1C	1	-2	-20	1	-3
CC1(c2ccc(OCC#N)cc2)C=C(c2ccc(OCC#N)cc2)n2nc(C(F)(F)F)nc2N1 (stereo unspecified)	15	-4	-16	4	-27*
N#CC1=C(N)Oc2c(ccc3cccnc23)C1c1ccccc1 (stereo unspecified)	3	-6	-2	17*	-1
CCOc1c(Br)cc(C(N)=O)cc1OCc1ccccc1	0	-2	-13	-2	-37
COC(=O)C1=C(C)N(Cc2ccccc2C(F)(F)F)C(=NCc2ccc3c(c2)OCO3)NC1c1cccc(F)c1 (stereo unspecified)	1	17*	3	2	-42
Cc1noc(C)c1S(=O)(=O)N(C)C[C@@H]1OCCCC[C@@H](C)Oc2ccc(NC(=O)NC3CCCCC3)cc2C(=O)N([C@@H](C)CO)C[C@@H]1C	0	-1	1	-1	1
O=C(C[C@@H]1CC[C@@H](NC(=O)c2ccc3c(c2)OCO3)[C@@H](CO)O1)NCc1ccc(F)cc1	-2	4	-3	-1	-7
CSc1ccccc1OCc1cc(C(=O)N(C)C2CCCc3ccccc32)no1 (stereo unspecified)	0	20*	-2	1	-7
CC(=O)NC(c1ccc(Cl)cc1)c1ccc2cccnc2c1O (stereo unspecified)	-1	1	-4	12*	-2
Clc1ccccc1CN1CCN(/N=C/C=C\c2ccco2)CC1	3	28*	4	2	9
COc1cc(/C=N/NC(=O)c2ccccc2)ccc1O	1	0	-2	1	15
O=C(NCC1CC1)[C@H]1[C@H](CO)[C@H]2Cn3c(cccc3=O)[C@H]2N1Cc1cccc(F)c1	-1	-2	-3	1	1
C[C@@H]1CN([C@H](C)CO)C(=O)c2cc(C3=CCCC3)cnc2O[C@@H]1CN(C)Cc1cccc(F)c1	-2	6	2	-2	-1
COCC(=O)N1C[C@H](C)[C@@H](OC)CN(C)C(=O)c2ccc(NS(C)(=O)=O)cc2OC[C@@H]1C	·	-1	2	-1	0
COc1cc(-c2ccc(Nc3ccccc3C(=O)O)c(OC)c2)ccc1Nc1ccccc1C(=O)O	-6	30*	-3	1	-54
